Assay results of several laboratories.
Protocols differ between the studies behind these lines. ≈ marks a conversion by molar mass, not a printed value.

| Structure (SMILES) | organism | test | system | conditions | measurement | value |
| --- | --- | --- | --- | --- | --- | --- |
| O=C(O)c1cccnc1 | Cryptosporidium parvum | parasite growth, imaging | HCT-8 | 1 mM, 24 h, intracellular | activity vs control | 90.3% |
| Cc1ccc(-n2cc(COC3=CC(=O)c4ccccc4C3=O)nn2)cc1 | Klebsiella pneumoniae | microbial growth, broth dilution | ATCC700603 |  | IC50 | 220 µg/mL (≈ 638 µM) |
| CN[C@H](CC(C)C)C(=O)N[C@H]1C(=O)N[C@@H](CC(N)=O)C(=O)N[C@H]2C(=O)N[C@H]3C(=O)N[C@H](C(=O)N[C@H](C(=O)O)c4cc(O)cc(O)c4-c4cc3ccc4O)[C@H](O)c3ccc(c(Cl)c3)Oc3cc2cc(c3O[C@@H]2O[C@H](CO)[C@@H](O)[C@H](O)[C@H]2O[C@H]2C[C@](C)(N)[C@H](O)[C@H](C)O2)Oc2ccc(cc2Cl)[C@H]1O | Klebsiella pneumoniae | microbial killing, broth dilution | ATCC43816 |  | MBC | > 128 µM |
| Cc1cccc2[nH]ccc12 | Cryptosporidium parvum | parasite growth | HCT-8 | 24 h, intracellular | EC90 | 552 µM |
| CC(C)(NC(=O)c1cc2c(F)cc(F)cc2[nH]1)c1cn(Cc2cccc(Cl)c2)nn1 | Cryptosporidium parvum | parasite growth, imaging | HCT-8 | 11 µM, 72 h, intracellular | inhibition | ~30% |
| Clc1ccc(-n2cc(COc3cccc4cccnc34)nn2)cc1 | Klebsiella pneumoniae | microbial growth, broth dilution | ATCC700603 |  | IC50 | 554 µg/mL (≈ 1650 µM) |
| COc1cccc2cc[nH]c12 | Cryptosporidium parvum | parasite growth | HCT-8 | 24 h, intracellular | EC90 | 682 µM |
| CCOC(=O)c1c(N)csc1-c1cn(-c2ccccc2)nc1-c1ccc(C)cc1 | Klebsiella pneumoniae | microbial growth, well diffusion |  | 100000 µg/mL | inhibition zone | 27 mm |
| O=C1NC(=S)N/C1=C\c1c2ccccc2c(-c2ccc(N(c3ccccc3)c3ccccc3)cc2)c2ccccc12 | Streptococcus pneumoniae | microbial growth, broth dilution | ATCC49619 |  | MIC | > 1000 µg/mL |
| Cc1ccc(C(C)C)cc1OS(=O)(=O)c1ccc([N+](=O)[O-])cc1 | Klebsiella pneumoniae | microbial growth, broth dilution | ATCC700603 |  | IC50 | 463 µg/mL (≈ 1380 µM) |
| Cc1ccc(-c2nn(-c3ccccc3)cc2C=C(C#N)C2=NC(=O)CS2)cc1 | Klebsiella pneumoniae | microbial growth, well diffusion |  | 100000 µg/mL | inhibition zone | 21 mm |
| O=S(=O)(Oc1cccc2cccnc12)c1ccccc1 | Klebsiella pneumoniae | microbial growth, broth dilution | ATCC700603 |  | IC50 | 340 µg/mL |
| Cc1c(NC(=O)CC2=NC(=O)CS2)c(=O)n(-c2ccccc2)n1C | Klebsiella pneumoniae | microbial growth, well diffusion |  | 100000 µg/mL | inhibition zone | 25 mm |
| Cc1ccc(C(C)C)cc1OCc1cn(-c2ccc(Cl)cc2)nn1 | Klebsiella pneumoniae | microbial growth, broth dilution | ATCC700603 |  | IC50 | 206 µg/mL (≈ 602 µM) |
| O=c1[nH]cnc2nc[nH]c12 | Cryptosporidium parvum | parasite growth, imaging | HCT-8 | 1 mM, 24 h, intracellular | activity vs control | 106% |
| O=C(O)CN1C(=O)/C(=C/c2ccc(-c3ccc(N(c4ccccc4)c4ccccc4)cc3)cc2)SC1=S | Streptococcus pneumoniae | microbial growth, broth dilution | ATCC49619 |  | MIC | 15.6 µg/mL (≈ 29.8 µM) |
| O=C(Nc1ccccc1-c1ccc(F)c(F)c1)c1nccnc1C(F)(F)F | Alternaria kikuchiana | microbial growth |  |  | EC50 | 0.058 µg/mL |
| Cc1c(NN=C2SC(CC#N)=NC2=O)c(=O)n(-c2ccccc2)n1C | Klebsiella pneumoniae | microbial growth, well diffusion |  | 100000 µg/mL | inhibition zone | 15 mm |
| O=C(O)CN1C(=O)/C(=C/c2ccc(-c3ccc(N(c4ccccc4)c4ccccc4)cc3)c3ccccc23)SC1=S | Streptococcus pneumoniae | microbial killing, broth dilution | ATCC49619 |  | MBC | > 1000 µg/mL |

| Structure (SMILES) | organism | test | system | conditions | measurement | value |
| --- | --- | --- | --- | --- | --- | --- |
| NCCCCC(=O)O | Cryptosporidium parvum | parasite growth, imaging | HCT-8 | 1 mM, 24 h, intracellular | activity vs control | 102% |
| CC(C)(NC(=O)c1cc2c(Cl)cc(Cl)cc2[nH]1)c1cn(Cc2ccccc2Cl)nn1 | Cryptosporidium parvum | parasite growth, imaging | HCT-8 | 11 µM, 72 h, intracellular | inhibition | > 60% |
| O=C(O)CN1C(=O)/C(=C/c2ccc(-c3ccc(N(c4ccccc4)c4ccccc4)cc3)cc2)NC1=S | Streptococcus pneumoniae | microbial killing, broth dilution | ATCC49619 |  | MBC | 125 µg/mL |
| NCCCCN | Cryptosporidium parvum | parasite growth, imaging | HCT-8 | 1 mM, 24 h, intracellular | activity vs control | 110% |
| O=C(O)c1cn(C2CC2)c2cc(N3CCNCC3)c(F)cc2c1=O | Klebsiella pneumoniae | microbial killing, broth dilution |  |  | MBC | 0.5 µg/mL |
| CCCCS(=O)(=O)Oc1cc(C(C)C)ccc1C | Klebsiella pneumoniae | microbial growth, broth dilution | ATCC700603 |  | IC50 | 95.5 µg/mL (≈ 353 µM) |
| N#CC(=Cc1cn(-c2ccccc2)nc1-c1ccccc1)C1=NC(=O)CS1 | Klebsiella pneumoniae | microbial killing, broth dilution |  |  | MBC | 0.25 µg/mL |
| Cc1ccc2cc[nH]c2c1 | Cryptosporidium parvum | parasite growth | HCT-8 | 24 h, intracellular | EC50 | 310 µM |
| CCOC(=O)c1c(N)csc1-c1cn(-c2ccccc2)nc1-c1ccccc1 | Klebsiella pneumoniae | microbial growth, well diffusion |  | 100000 µg/mL | inhibition zone | 22 mm |
| Cc1ccc(S(=O)(=O)Oc2cc(C(C)C)ccc2C)cc1 | Klebsiella pneumoniae | microbial growth, broth dilution | ATCC700603 |  | IC50 | 279 µg/mL (≈ 918 µM) |
| O=C1NC(=S)N/C1=C\c1ccc(-c2ccc(N(c3ccccc3)c3ccccc3)cc2)cc1 | Streptococcus pneumoniae | microbial killing, broth dilution | ATCC49619 |  | MBC | > 1000 µg/mL |
| N#CC(=Cc1ccccc1O)C1=NC(=O)C(=Cc2cn(-c3ccccc3)nc2-c2ccccc2)S1 | Klebsiella pneumoniae | microbial growth, well diffusion |  | 100000 µg/mL | inhibition zone | 26 mm |
| O=C(O)CN1C(=O)/C(=C/c2ccc(-c3ccc(N(c4ccccc4)c4ccccc4)cc3)c3ccccc23)NC1=S | Streptococcus pneumoniae | microbial killing, broth dilution | ATCC49619 |  | MBC | > 1000 µg/mL |
| CCCCS(=O)(=O)Oc1cccc2cccnc12 | Klebsiella pneumoniae | microbial growth, broth dilution | ATCC700603 |  | IC50 | 171 µg/mL (≈ 645 µM) |
| O=C1NC(=S)N/C1=C\c1ccc(-c2ccc(N(c3ccccc3)c3ccccc3)cc2)c2ccccc12 | Streptococcus pneumoniae | microbial killing, broth dilution | ATCC49619 |  | MBC | > 1000 µg/mL |
| CC(C)(NC(=O)c1cc2c(F)cc(F)cc2[nH]1)c1cn(Cc2ccc(Cl)c(Cl)c2)nn1 | Cryptosporidium parvum | parasite growth, imaging | HCT-8 | 11 µM, 72 h, intracellular | inhibition | ~30% |
| NCCCCCN | Cryptosporidium parvum | parasite growth, imaging | HCT-8 | 1 mM, 24 h, intracellular | activity vs control | 96.3% |
| O=C1NC(=S)S/C1=C\c1c2ccccc2c(-c2ccc(N(c3ccccc3)c3ccccc3)cc2)c2ccccc12 | Streptococcus pneumoniae | microbial killing, broth dilution | ATCC49619 |  | MBC | > 1000 µg/mL |
